CHRM4 agonist – agonists of human muscarinic M4 receptor (CHRM4); activation, % at 3 µM; P08173; CHO-K1 hM4/Gqi5, Fluo-8 calcium fluorescence; vehicle 0%, full acetylcholine response 100%; 360,000 compounds, 0.14% hits;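 active = activation above the run mean over all test wells plus 3 SD, cut at about 32% in these data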;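 also: peak over basal fluorescence ratio per well then scaled between controls; 0% = DMSO wells and 100% = acetylcholine at EC100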
Target sequence (P08173 whole entry, looked up): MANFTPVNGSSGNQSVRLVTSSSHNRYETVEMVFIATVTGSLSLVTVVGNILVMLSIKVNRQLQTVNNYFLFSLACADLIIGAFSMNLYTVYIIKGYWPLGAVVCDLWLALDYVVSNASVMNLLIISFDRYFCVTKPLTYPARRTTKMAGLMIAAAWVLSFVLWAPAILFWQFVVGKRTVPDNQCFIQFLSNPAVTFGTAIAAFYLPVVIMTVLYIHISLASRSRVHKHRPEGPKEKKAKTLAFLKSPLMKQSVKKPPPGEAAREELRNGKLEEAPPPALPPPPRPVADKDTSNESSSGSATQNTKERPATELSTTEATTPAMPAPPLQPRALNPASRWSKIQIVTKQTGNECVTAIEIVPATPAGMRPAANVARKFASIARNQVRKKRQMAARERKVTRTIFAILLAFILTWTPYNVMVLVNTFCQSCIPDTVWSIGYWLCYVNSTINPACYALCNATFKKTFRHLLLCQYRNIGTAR
M5 antag – blocks acetylcholine activation of human M5 receptor; P08912; CHO-hM5 cells, Fluo-8 calcium fluorescence, ACh EC80; inhibition, % at 3 µM; 360,000 compounds, 0.59% hits; AID 624040;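 active = inhibition above a per-plate cutoff, the mean of that plate's test compounds plus 3 SD, cut at about 27% in these data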;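 also: 0% = acetylcholine EC80 with DMSO and 100% = DMSO without agonist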
CHRM5 PAM – CHRM5 positive allosteric modulation. P08912. CHO-K1 hM5, Fluo-8 calcium, ACh EC20 PAM; 0% = ACh EC20, 100% = ACh EC100. activation, % at 3 µM. 360,000 compounds, 0.3% hits;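 active = activation above the run cutoff, the mean activation of all test compounds plus 3 SD, cut at about 18% in these data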
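system = human M5 receptor in CHO-K1 cells | compound = one concentration, 3 µM final (nominal) | schedule = Post-acetylcholine fluorescence recording 140 s | signal = Fluo-8 calcium dye fluorescence, kinetic read | benchmarks = low control EC20 acetylcholine (0%), high control EC100 acetylcholine (100%) | repeats = singlicate, one well per test compound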
CHRM5 agonist – CHRM5 agonism in calcium assay. AID 624037. activation, % at 3 µM. CHO-K1 hM5 cells, Fluo-8 calcium fluorescence; 0% DMSO wells, 100% maximal acetylcholine response. 360,000 compounds, 0.19% hits. P08912;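 active = activation above the run's mean over test compounds plus 3 SD, cut at about 23% in these data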;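 also: signal is peak over basal fluorescence ratio across the kinetic read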
CHRM4 antagonist – blocks acetylcholine activation of human M4 receptor | P08173 | CHO-hM4 cells, ACh EC80, Fluo-8 calcium fluorescence | inhibition, % at 3 µM | 360,000 compounds, 0.73% hits | AID 624125;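 active = inhibition above its plate's cutoff, the mean inhibition of sample wells plus 3 SD, cut at about 27% in these data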;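 also: 0% = acetylcholine EC80 with DMSO and 100% = DMSO without agonist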
CHRM4 PAM – potentiates acetylcholine response at human M4 receptor; P08173; activation, % at 3 µM; CHO-K1 hM4/Gqi5, Fluo-8 calcium fluorescence, ACh EC20; 0% = ACh EC20, 100% = maximal ACh; AID 624126; 360,000 compounds, 0.4% hits;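 active = activation above its plate's cutoff, the mean activation of sample wells plus 3 SD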
Active calls of the source: *. Compounds with a hit are over-represented: about 1.9% of the library has one in this group of screens.

Screening CCOC(=O)c1cc(-c2ccccc2)nc2nc(N(CC)CC)sc12 returned CHRM4 agonist -1, M5 antag 16, CHRM5 PAM -9, CHRM5 agonist -6, CHRM4 antagonist 3 and CHRM4 PAM -5.
O=C(Nc1ccccc1)c1cccc2c(-c3cccnc3)coc12 was read as CHRM4 agonist 11, M5 antag 4, CHRM5 PAM -4, CHRM5 agonist 2, CHRM4 antagonist -1 and CHRM4 PAM 0.
`O=C(C[n+]1cc(-c2ccc(Cl)cc2)n2c1CCC2)Nc1nc(-c2ccccc2)cs1` gave CHRM4 agonist 4, M5 antag 6, CHRM5 PAM -1, CHRM5 agonist -4, CHRM4 antagonist -3 and CHRM4 PAM -4.
For CC1(C(=O)Nc2cnc3ccccc3c2)CCN1C(=O)CC(c1ccccc1)c1ccccc1 (stereo unspecified) the results were CHRM4 agonist 2, M5 antag 8, CHRM5 PAM -5, CHRM5 agonist -3, CHRM4 antagonist -20 and CHRM4 PAM -4.
For CCCCCc1c(-c2ccc(OC)cc2)ncn1CCc1ccccc1OC the results were CHRM4 agonist 10, M5 antag 17, CHRM5 PAM -22, CHRM5 agonist 2, CHRM4 antagonist 34* and CHRM4 PAM -12.
For COc1ccc(C(=O)Nc2cc(Cl)ccc2C(=O)O)cc1 the results were CHRM4 agonist 0, M5 antag 2, CHRM5 PAM 20*, CHRM5 agonist 4, CHRM4 antagonist -1 and CHRM4 PAM 9.
`O=C(c1ccc(C#CC2(O)CCCCC2)cc1)N1CCN(C(c2ccccc2)c2ccccc2)CC1` gave CHRM4 agonist 2, M5 antag 17, CHRM5 PAM -14, CHRM5 agonist -10, CHRM4 antagonist 35* and CHRM4 PAM -25.
For CC1(C)CC(NS(=O)(=O)c2ccc3ccccc3c2)CC(C)(C)N1 the results were CHRM4 agonist 4, M5 antag -10, CHRM5 PAM 18*, CHRM5 agonist -2, CHRM4 antagonist -19 and CHRM4 PAM 3.
For C[C@@H]1CN([C@H](C)CO)C(=O)CCCn2nncc2CO[C@H]1CN(C)S(C)(=O)=O the results were CHRM4 agonist -3, M5 antag -9, CHRM5 PAM 8, CHRM5 agonist 0, CHRM4 antagonist 101* and CHRM4 PAM -16.
For O=C(NCCc1ccccc1)c1ccc(Cl)cc1[N+](=O)[O-] the results were CHRM4 agonist 1, M5 antag 8, CHRM5 PAM -6, CHRM5 agonist -3, CHRM4 antagonist 8 and CHRM4 PAM 0.
`O=C(c1cccc(OC2CCN(Cc3cc(F)cc(F)c3)CC2)c1)N1CCCC1` gave CHRM4 agonist 4, M5 antag -11, CHRM5 PAM 5, CHRM5 agonist -8, CHRM4 antagonist -13 and CHRM4 PAM 6.
Screening Cn1nc(C(F)(F)F)c(/C=N/OC(=O)c2ccccc2)c1SCc1ccc(Cl)cc1 returned CHRM4 agonist 0, M5 antag 6, CHRM5 PAM -10, CHRM5 agonist -7, CHRM4 antagonist 10 and CHRM4 PAM -18.
`O=C(CC1C(=O)NCCN1Cc1ccc(F)cc1)NC1CCCCCCC1` (stereo unspecified) gave CHRM4 agonist 2, M5 antag -1, CHRM5 PAM -4, CHRM5 agonist -7, CHRM4 antagonist 45* and CHRM4 PAM -15.
`COC(=O)[C@]12CCCCC=C1N(CCc1ccc(OC)c(OC)c1)C(=O)[C@H](CC(=O)NCCCN1CCCC1=O)C2` gave CHRM4 agonist 4, M5 antag -1, CHRM5 PAM -1, CHRM5 agonist 2, CHRM4 antagonist -12 and CHRM4 PAM 7.
`CCOC1=C2[C@@H](CN(S(=O)(=O)c3ccc(C)cc3)[C@H]2c2ccccc2Cl)[C@H]2C(=O)N(C)C(=O)[C@H]2C1` gave CHRM4 agonist 0, M5 antag 10, CHRM5 PAM -3, CHRM5 agonist 2, CHRM4 antagonist 1 and CHRM4 PAM -1.
